In the array DNA melting data of Ke et al. (doi:10.1101/2024.01.08.574731):

Experiments:
[1] = folding enthalpy; higher = less favourable; fluorescence melt of hairpins on a sequencing array, two-state fit; conditions: sodium 0.088 M
Outline: (§1)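 Library hairpins on a sequenced MiSeq flow cell carried annealed Cy3 and quencher oligos, and their Cy3 fluorescence was imaged in 50 mM Na-HEPES pH 8.0 with 25 mM NaCl, in 2.5 °C steps up to 60 °C. Signals were normalised to Cy3 before quenching and to control constructs. Melting temperature and folding enthalpy were obtained from bootstrapped two-state fits, combined by inverse-variance weighting across four replicates, and the fitted temperatures were then raised by 9.35 °C to match UV melts.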

[2] = melting temperature; fluorescence melt of hairpins on a sequencing array, two-state fit, raised by 9.35 °C to match UV melts; conditions: sodium 0.088 M
Outline: as §1

GTCGTAGGAAACTACAAC ((.((((....)))).))
folding enthalpy [1]: -21 kcal/mol
Tm [2]: 30 °C

CGCGCGGAAACGCCCGCG ((((((....)))..)))
folding enthalpy [1]: -29.7 kcal/mol
Tm [2]: 54.7 °C

GCTATAACGAAAGTTAGC (((..(((....))))))
folding enthalpy [1]: -19.8 kcal/mol
Tm [2]: 37.5 °C

GAAAACGGAAACGTTTCC (.(((((....))))).)
folding enthalpy [1]: -15.1 kcal/mol
Tm [2]: 34.1 °C

GTATCGGGAAACTGATAC (((((.(....).)))))
folding enthalpy [1]: -37.3 kcal/mol
Tm [2]: 45.3 °C

GACGCCGAAAGGCTCGTC ((((((....)))..)))
folding enthalpy [1]: -14.5 kcal/mol
Tm [2]: 50 °C

GACAACCGAAAGGTGTC (((.(((....))))))
folding enthalpy [1]: -24.8 kcal/mol
Tm [2]: 53.9 °C

CGAGCGGAAACGCATCG ((((((....))).)))
folding enthalpy [1]: -20.9 kcal/mol
Tm [2]: 48.5 °C

GTAGACGGAAACGTCCAC ((.((((....)))).))
folding enthalpy [1]: -13.4 kcal/mol
Tm [2]: 37.9 °C

GGACACGGAAACGTGTTC (.(((((....))))).)
folding enthalpy [1]: -24.8 kcal/mol
Tm [2]: 54.9 °C

GCACCGCGAAAGCGTCGC ((..(((....)))..))
folding enthalpy [1]: -12.8 kcal/mol
Tm [2]: 41.2 °C

GATCGCTTCTGCGATC ((((((....))))))
folding enthalpy [1]: -42.3 kcal/mol
Tm [2]: 68.3 °C

GGATCAGGAAACTGGTTC (.(.(((....))).).)
folding enthalpy [1]: -12.2 kcal/mol
Tm [2]: 29.1 °C

GGTGGTGGAAACATCACC ((((.((....)).))))
folding enthalpy [1]: -41.3 kcal/mol
Tm [2]: 52.3 °C

GCGGGCGAAAGCCACCGC ((((((....)))..)))
folding enthalpy [1]: -17.4 kcal/mol
Tm [2]: 59.2 °C

GGCCTAGGAAACCAGGCC (((((.(....).)))))
folding enthalpy [1]: -49.6 kcal/mol
Tm [2]: 53.9 °C

GATCTCCGGTGAGATC ((((((....))))))
folding enthalpy [1]: -35.5 kcal/mol
Tm [2]: 52 °C

GGGGATGGAAACGTCCTC (.(((.(....).))).)
folding enthalpy [1]: -27 kcal/mol
Tm [2]: 36.1 °C

GATCTTTGTTAAGATC ((((((....))))))
folding enthalpy [1]: -33.6 kcal/mol
Tm [2]: 44 °C

GCTGCTCGAAAGAGGAGC (((.(((....))).)))
folding enthalpy [1]: -38.9 kcal/mol
Tm [2]: 59.6 °C

GACCCCGAAAGGGTCGTC ((((((....)))..)))
folding enthalpy [1]: -24.6 kcal/mol
Tm [2]: 58.2 °C

GTATATACGAAAGTATAC (((..(((....))))))
folding enthalpy [1]: -16.1 kcal/mol
Tm [2]: 29.6 °C

GCACCACGAAAGTGTTGC (((.(((....))).)))
folding enthalpy [1]: -35.9 kcal/mol
Tm [2]: 52.6 °C

GATCTCTATTGAGATC ((((((....))))))
folding enthalpy [1]: -39.1 kcal/mol
Tm [2]: 53 °C

GCATTGCGAAAGCATTGC (((.(((....))).)))
folding enthalpy [1]: -52.2 kcal/mol
Tm [2]: 55.4 °C

GGCGGACGAAAGTCGCC (((.(((....))))))
folding enthalpy [1]: -28.2 kcal/mol
Tm [2]: 68.5 °C

GACCGCGAAAGCGAGTC ((((((....))).)))
folding enthalpy [1]: -20 kcal/mol
Tm [2]: 64.1 °C

GATCAGTGCCTGATC ((((((...))))))
folding enthalpy [1]: -22.5 kcal/mol
Tm [2]: 49 °C

GCGATCGGAAACAATCGC (((((.(....).)))))
folding enthalpy [1]: -37.6 kcal/mol
Tm [2]: 48.1 °C

GCGATGTATCGC ((((....))))
folding enthalpy [1]: -28.2 kcal/mol
Tm [2]: 56.7 °C

GCAACATCGAAAGATTGC (((..(((....))))))
folding enthalpy [1]: -19.8 kcal/mol
Tm [2]: 34.2 °C

GCGAACGAAAGTTCCCGC ((((((....)))..)))
folding enthalpy [1]: -16.3 kcal/mol
Tm [2]: 36.7 °C

GCATCGCGAAAGCGAAGC ((.((((....)))).))
folding enthalpy [1]: -19.1 kcal/mol
Tm [2]: 61.3 °C

GCTTTTCGAAAGAATAGC (((.(((....))).)))
folding enthalpy [1]: -29.3 kcal/mol
Tm [2]: 44 °C

GTCATACCGAAAGGTGAC (((..(((....))))))
folding enthalpy [1]: -19 kcal/mol
Tm [2]: 43 °C
